Shown are actives, neighbours in structure and some others; about 6.8% of the full set was active somewhere.
HSF-1 act: increases HSF-1 driven luciferase reporter signal | NIH3T3-HGL HSF-1 luciferase reporter, MG132, 8 h; 100% = twice DMSO control signal | activation, % at 9 µM | actives 1.7% (n = 300,000);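 active = mean replicate activation of at least 50% with a set share of replicates each reaching 50%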;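 also: 0% = median of the neutral control wells and 100% = twice that signal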
HCV core dimer: HCV core protein dimerization inhibition; inhibition, % at 5 µM; TR-FRET GST/Flag-core106 dimerization, 1536-well; actives 0.33% (n = 300,000);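 active = inhibition above the mean of all tested compounds plus 3 SD, set per screening campaign, cut at about 45% in these data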
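System: GST/Flag-tagged HCV core106 proteins. Incubation: compound-protein-antibody incubation 4 h at 22.5 °C. Technique: HTRF with 340 nm excitation, 617/671 nm emission. Medium: KF-containing HEPES buffer, pH 7.45, DTT, CHAPS, BSA. Read-out: inhibition (%) from 671 over 617 nm ratio. Also added: Eu(K)-anti-GST 90 ng/mL plus XL665-anti-Flag 1 µg/mL.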
AI-2 QS modul: modulators of Vibrio harveyi AI-2 quorum sensing system; actives 0.4% (n = 300,000); Vibrio harveyi JMH597 AI-2 luminescence/OD600 ratio, 9 h; hits give low values; strain lacks LuxN and CqsS sensors; 0 = neutral-control median; activity change, % at 7.5 µM; in the data active = activity change below about -75%, passing the limit was not always enough;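 also: luminescence divided by OD600 gain over 9 h not by final OD600 alone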
ALR H2O2 inh: inhibitors of human sulfhydryl oxidase ALR. P55789. purified ALR, DTT oxidation, H2O2 HRP-luminol luminescence. inhibition, % (test concentration not listed). actives 3.8% (n = 290,000). AID 485317;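 active = mean replicate inhibition above about 79%, with every replicate also reaching it, limit read from the data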
Target sequence (P55789 whole entry, looked up): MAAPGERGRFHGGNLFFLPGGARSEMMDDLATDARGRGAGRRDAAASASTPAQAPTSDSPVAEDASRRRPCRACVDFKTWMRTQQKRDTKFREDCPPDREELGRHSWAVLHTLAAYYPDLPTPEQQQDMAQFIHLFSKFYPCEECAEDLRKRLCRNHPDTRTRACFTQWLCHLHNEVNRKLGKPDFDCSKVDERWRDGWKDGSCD
HSF1 inh: HSF1 inhibition; NIH3T3-HGL HSE-luciferase, MG132-induced, luminescence 8 h; hits give low values; activity change, negative = inhibition, % at 7.5 µM (by protocol); actives 0.77% (n = 300,000);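 active = more than half of replicate wells show activity change below -50%, luminescence cut by over half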;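 also: luciferase reports HSF-1 transcriptional activity via heat shock element; 0% = median of DMSO wells and -100% = zero luminescence signal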
PHOSPHO1 block: inhibitors of human PHOSPHO1 phosphatase. Q8TCT1. recombinant PHOSPHO1, absorbance phosphatase assay. inhibition, % at 13.3 µM. actives 1.1% (n = 290,000); in the data active = inhibition above about 60%
Target sequence (Q8TCT1 whole entry, looked up): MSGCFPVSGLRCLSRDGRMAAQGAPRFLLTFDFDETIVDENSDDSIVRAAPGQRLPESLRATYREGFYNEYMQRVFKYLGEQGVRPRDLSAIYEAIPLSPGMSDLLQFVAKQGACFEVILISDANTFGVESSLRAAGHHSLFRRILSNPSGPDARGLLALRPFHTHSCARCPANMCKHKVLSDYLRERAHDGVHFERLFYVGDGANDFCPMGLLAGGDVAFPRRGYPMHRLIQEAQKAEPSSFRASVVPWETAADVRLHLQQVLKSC
* hit, by the source's call; u = inconclusive; x = no result shown.

SMILES	HSF-1 act	HCV core dimer	AI-2 QS modul	ALR H2O2 inh	HSF1 inh	PHOSPHO1 block
Cc1sc2nc(CSc3cccc(C(F)(F)F)c3)[nH]c(=O)c2c1C	81.7*	4.5	16.8	0.3	33.5	-51.7
O=C1C2CCCN2C(=O)N1CCCN1CCN(c2cccc(Cl)c2)CC1 (stereo not given)	1.2	-3.5	24.1	36.8	-1.1	-14.6
CCC1(c2ccc(Cl)cc2)NC(=S)N(c2ccc(C)cc2)N1 (stereo not given)	60.7*	0.9	1.1	-3.6	28.0	-14.6
COc1ccc2c(c1)C(=O)Cc1ccccc1O2	-4.1	-1.2	9.6	-15.3	-3.0	x
Cc1ccc(CN2C(=O)CCC2C(=O)NCCc2ccccc2)cc1 (stereo not given)	14.0	-3.9	10.8	x	-2.9	46.3
O=C(O)CC/C(=N\NC(=O)CNC(=O)c1ccc(F)cc1)c1ccccc1	-4.0	2.8	7.1	x	-6.6	-14.7
[O-][n+]1ccccc1SC/C=C/c1ccccc1	53.0*	-0.5	-35.1	-16.5	22.5	-39.5
CCN(CC)CCn1nc2c3c(cccc3c1=O)-c1ccccc1-2	173.1*	-5.4	22.2	-9.1	105.7	16.3
COc1ccc(NC(=S)c2ccncc2)cc1	27.6	2.1	28.1	7.8	10.1	16.8
CCN(CC)c1ccc(NC(=O)c2ccc(NC(=O)C3CCCO3)cc2)c(C)c1 (stereo not given)	x	-13.6	x	99.1*	x	38.2
S=C(NCCc1ccc(Cl)cc1)NC1CC1	7.6	-2.4	22.9	x	11.4	32.2
CCC(=O)Nc1ccc(C(=O)CN2C(=O)NC3(CCOc4ccccc43)C2=O)cc1 (stereo not given)	x	x	x	-0.6	x	x
COc1cccc(/C=N/NC(=O)CNC(=O)c2cccnc2)c1O	-9.5	4.6	4.6	91.9*	-5.2	33.0
Cc1ccc2[nH]c(-c3cccc(N)c3)cc2c1	6.9	-8.9	9.3	98.5*	-4.8	14.1
CC1(C(=O)O)CCC(C(=O)Nc2ccccc2O)C1(C)C (stereo not given)	-40.2	-5.7	32.4	86.3*	-24.6	-8.3
Cn1c(SCC(=O)N2CCCC2=O)nnc1-c1ccccc1F	-8.0	-1.4	-7.9	-4.5	-1.5	-19.6
CCOC(=O)N1CCN(C(=S)Nc2ccc(C)cc2)CC1	14.5	-1.5	7.7	2.0	-8.0	-2.2
CCN(CCNC(=O)c1cccc(N2CCCC2=O)c1)c1ccccc1	-10.1	-6.3	x	98.4*	18.0	14.6
CCC(C(=O)OCC(=O)N1CCN(S(=O)(=O)c2ccc(C)cc2C)CC1)c1ccccc1 (stereo not given)	x	x	x	-4.0	x	x
CCOC(=O)CN1NC2(CCC(C)CC2)NC1=S (stereo not given)	-0.6	3.2	5.3	-4.5	-3.3	95.3*
O=C(O)Cn1ncn(-c2ccc(OC(F)(F)F)cc2)c1=O	-4.3	14.2	12.3	0.3	0.2	42.4
Cc1ccc(NC(=O)C2CCCN(S(=O)(=O)c3cnc[nH]3)C2)cc1C (stereo not given)	-3.6	-3.9	14.0	97.9*	-1.7	14.1
c1ccc(COc2ccc(OCCCn3cncn3)cc2)cc1	34.4	6.4	-3.2	5.3	11.4	-24.6
CNc1ncc(C(=O)c2ccccc2)s1	57.5*	4.1	-7.5	x	28.4	46.0
COc1ccc(-n2ncc3c(=O)n(CC(=O)NC(C)C)cnc32)cc1	3.5	0.6	16.6	-8.0	-3.5	8.2
SMILES	HSF-1 act	HCV core dimer	AI-2 QS modul	ALR H2O2 inh	HSF1 inh	PHOSPHO1 block
O=C(Nc1cccc(S(=O)(=O)N2CCCC2)c1)c1cccc(S(=O)(=O)N2CCOCC2)c1	x	x	x	96.7*	x	x
CCOc1ccc(CCNC(=O)CS(=O)Cc2nc(-c3ccc(C)cc3)oc2C)cc1OCC (stereo not given)	-1.3	4.8	9.3	98.3*	1.2	31.5
Cc1noc(C)c1NC(=O)N(C)C[C@H]1Oc2c(NS(=O)(=O)c3cn(C)cn3)cccc2C(=O)N([C@H](C)CO)C[C@@H]1C	x	x	x	2.4	x	x
Cc1ccc(CNc2ccc(N3CCOCC3)cc2)cc1	-9.0	-8.6	x	98.9*	-14.0	-17.7
CC(C)n1cc(/C=N/Nc2ccc(C(=O)O)cc2)c2ccccc21	-84.2	-45.4	12.5	99.5*	-81.9*	-2.6
COc1cc(/C=N/NC(=O)c2cc(-c3c(C)nn(-c4ccccc4)c3C)n[nH]2)ccc1O	2.1	-16.1	u	83.5*	-1.3	-6.8
Cc1noc(C)c1S(=O)(=O)N(C)C[C@H]1Oc2ccc(NS(=O)(=O)c3ccccc3)cc2C(=O)N([C@H](C)CO)C[C@@H]1C	x	x	x	-2.2	x	x
Cc1ccc(NS(=O)(=O)c2cccc(C(=O)N(C)Cc3cccs3)c2)cc1	-5.0	-0.9	25.9	-1.0	4.4	x
Nc1ccccc1C#CC(=O)c1ccccc1	83.6*	5.5	-90.4*	50.2	58.0	42.0
O=C(O)c1ccc(C[n+]2c(-c3ccccc3)csc2Nc2ccccc2)cc1	16.6	13.4	10.3	32.1	19.5	-8.6
COc1ccccc1C(=O)N1CCN=C1SC	-3.5	0.2	14.3	-12.9	0.0	0.2
COc1ccc(C)cc1NC(=O)n1ncc2c(C)cccc21	31.6	3.0	18.3	x	13.5	34.0
S=c1[nH]nc(-c2ccc(Cl)cc2Cl)n1Cc1ccccc1	18.4	3.4	-18.9	x	-3.4	60.3*
CCOc1ccc(S(=O)(=O)NC(C)(C)C)cc1-c1nc2c(C(C)(C)C)nn(C)c2c(=O)[nH]1	26.1	9.1	17.7	-4.3	13.7	7.5
COc1ccc(CCNC(=O)c2c[nH]c3ccccc3c2=O)cc1OC	-6.5	-0.8	3.8	0.5	-0.7	4.9
COc1ccc(C(C)NC(=O)c2ccncc2)cc1OC (stereo not given)	0.7	-14.1	4.3	-10.0	0.5	31.3
CC(=O)c1ccc(OCC(O)CN2CCN(c3ccc(F)cc3)CC2)cc1 (stereo not given)	-0.8	-0.5	18.7	98.2*	5.0	31.3
COc1ccc(CCNC(=O)COc2ccc(N(C)S(=O)(=O)c3ccc(C)cc3)cc2)cc1	53.3*	4.3	8.3	x	8.2	7.6
COc1cc(-c2n[nH]c(=S)n2C(C)c2ccccc2)cc(OC)c1OC (stereo not given)	17.4	-12.3	-13.7	92.7*	17.6	-86.7
Cc1[nH]c(SCC(=O)Nc2cc(C(N)=O)cc(C(N)=O)c2)nc1Cc1ccccc1	x	x	x	97.1*	x	x
Nc1ccc2nc(-c3ccccc3)[nH]c2c1	33.4	-18.0	6.6	99.2*	21.1	0.1
COc1ccc(-c2nc(-c3cccs3)c(-c3cccs3)[nH]2)cc1O	-3.0	-10.9	15.7	99.4*	11.3	12.4

From PubChem
